Shown are actives, neighbours in structure and some others; about 3.1% of the full set was active somewhere.
TAG inh: inhibitors of triacylglycerol accumulation. hit rate 0.66% among 230,000. inhibition, % at 12.5 µM. H9c2 cells, Nile Red lipid (TAG) fluorescence; cells loaded with 200 µM oleic acid. AID 651582;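 active means pattern-corrected inhibition of lipid staining of at least 50% with the nuclear-stain viability signal not falling by more than 50%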;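 further: 0% = DMSO wells and 100% = triacsin C control wells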
Bfl-1 A1 inh: inhibitors of the anti-apoptotic protein A1, read as caspase activation; MEF A1-2A-BIM cells, Caspase-Glo 3/7 luminescence, 3 h; percent of clofoctol response, vehicle zero; caspase activation, % (test concentration not listed); hit rate 0.066% among 330,000;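 active means over half of replicate activation scores above 10%, or exactly half above 10 with the replicate mean above 10; inconclusive means replicate mean below 10 yet half the replicates above 10; inactive means over half of replicates below 10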
Beta apoptosis: blocks beta cell apoptosis; INS-1E cytokine-induced death, ATP luminescence, 48 h; percent of positive-control rescue, neutral wells zero; AID 435005; protection from apoptosis, % (no concentration beside the values); hit rate 0.8% among 300,000;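 active means Every replicate reaches about 75%, or at least half do and their mean reaches it too, limit read from the data; inconclusive means At least half of replicates reach the limit but their mean does not; inactive means Under half of replicates reach the limit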;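 further: 0% = cytokine-treated negative control wells and 100% = positive control rescue; higher means more ATP so stronger rescue from cytokine killing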
T cruzi repl: blocks replication of Trypanosoma cruzi; T. cruzi beta-gal in NIH3T3, luminescence, 90 h; inhibition, % (test concentration not listed); hit rate 1.4% among 300,000;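 active means mean inhibition across valid replicates above about 55%, limit read from the data; inconclusive means mean below that limit but half or more replicates reach it; inactive means mean below it, under half of replicates reach it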;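 further: signal also drops with host cell toxicity which is not excluded here; 0% = plate median of DMSO wells and 100% = zero luminescence signal; higher percent means less beta-gal luminescence so fewer parasites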
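Test system: β-gal T. cruzi (Tulahuen C4) inside NIH/3T3 cells / Quantity: 5,000 cells/well / Measured by: luminescence from GalScreen with 0.05% NP40, read after 60 min / Medium: DMEM plus 2% FBS / Measure: parasite load inhibition, % / Reagent: Tulahuen C4 trypomastigotes, 5000/well / Schedule: co-culture of at least 90 h after 3 h attachment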
Calb FLC: affects C. albicans growth with fluconazole; hit rate 0.57% among 300,000; AID 1979; growth inhibition, % (concentration not given with the values); C. albicans CaCi-2 + fluconazole, Alamar Blue growth, 48 h;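 active means growth inhibition above about 58% in most replicates, limit read from the data, passing the limit was not always enough; inconclusive means exactly half the replicates above a set limit; inactive means most replicates below a set limit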;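 further: all wells also contain fluconazole at 8 µg/ml as a sub-toxic cotreatment; 0% = median of DMSO wells and 100% = median of geldanamycin control wells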
CSC inhib: cancer stem cell inhibition. cancer stem cell-like cells viability, luminescence. hit rate 1.1% among 300,000. AID 2717. inhibition, % at 7.5 µM; in the data active means inhibition above about 75%; inconclusive means no clear call, values can overlap the other calls; tested in HMLE shEcad cells
Active calls of the source: *; ? = inconclusive; . = no result given.

SMILES | TAG inh | Bfl-1 A1 inh | Beta apoptosis | T cruzi repl | Calb FLC | CSC inhib
CC(=O)N(C(C)=O)c1ncnc2c1c(-c1ccc(Cl)cc1)nn2C(C)(C)C | 12 | 0 | 4 | 61* | 62 | 29
CC(=O)NCc1ccc(C(=O)CCl)cc1 | 10 | 0 | -33 | 61* | 24 | -1
Cc1ccccc1OCCC(=O)Nc1ccc(S(=O)(=O)N(C)C2CCN(C)CC2)cc1 | 9 | 0 | 0 | 58* | 3 | -2
CCCCCc1ccc(-c2ccc(/C=C/C(=O)O)cc2)nc1 | . | -3 | -3 | 0 | 81* | 9
COc1cccc(C(=O)NCC2(c3ccccc3)CCCC2)c1 | -5 | 0 | 5 | -15 | 32 | 4
N#C/C(=N\Nc1ccc(Cl)cc1)C(=O)c1ccccc1 | -7 | -1 | 99* | -6 | 26 | 59
COc1ccc(-c2ccc([C@H]3[C@@H]4C=CCC[C@@]4(C)C(=O)N3Cc3ccccc3)c(F)c2)cc1OC | 17 | -1 | 25 | 67* | -1 | 30
Cc1cc(C(=O)CSc2nnc(C3CC3)n2C2CC2)c(C)n1C(C)C | -27 | 1 | 2 | . | . | .
CCOC(=O)c1cc(-c2ccccc2)nc2nc(N(CC)CC)sc12 | . | -1 | 8 | 23 | 2 | 30
CCN(CC)CCN1c2ccccc2Sc2ccccc21 | 2 | 0 | 1 | 18 | -22 | 7
O=C(CCn1ccnc1)Nc1ccc2ccccc2c1 | 8 | 0 | 0 | 75* | -19 | 4
CCOc1ccc(S(=O)(=O)N2CCCC(C(=O)NCc3cccnc3)C2)cc1Cl (stereo unspecified) | . | 0 | -3 | 15 | -6 | -31
Cc1c(C(=O)N2CCN(S(=O)(=O)c3cccs3)CC2)oc2ccc(F)cc12 | -2 | -1 | 1 | . | . | -11
CCCCN(C(=O)Cn1ncc(Cl)c(Cl)c1=O)c1c(N)n(CC(C)C)c(=O)[nH]c1=O | 4 | 1 | 17 | -43 | 7 | -1
Cc1cc(O)c(Oc2cc(C)cc(O)c2O)c(O)c1 | . | -1 | -11 | -12 | ? | 80*
Cc1ccc2[nH]c(C(=O)N/N=C/c3ccccc3O)c(C)c2c1 | . | -1 | 86* | 70* | -19 | 38
CCOc1cc(/C=N/NC(=O)Cc2ccc(C(F)(F)F)cc2[N+](=O)[O-])c(Br)cc1OC | 3 | 1 | 17 | 3 | -16 | 34
COc1ccc(-c2cc(C(F)(F)F)nc(S(C)(=O)=O)n2)cc1 | 2 | 0 | -31 | -18 | -5 | 96*
Cc1cc(C)nc(N/N=C/c2ccccc2)n1 | . | -1 | -4 | -2 | -2 | -13
CCN(CC)S(=O)(=O)c1ccc(Oc2ccccc2OC)cc1 | -8 | 1 | -1 | -1 | -11 | -8
COc1nc(Nc2nc3ccccc3c(=O)[nH]2)nc2ccc(C)cc12 | 96 | 1 | 97* | 58* | 1 | 125*
COc1ccc(S(=O)(=O)Nc2cc(SCC(=O)O)c(O)c3ccccc23)cc1 | . | 0 | 94* | 4 | 60 | 37
CC(C)N(CC(N)=O)C(=O)c1sc2cc(F)ccc2c1Cl | -9 | 0 | -3 | -5 | 11 | 1
CN1CCC(Oc2ccc(Sc3ccccc3)cc2)CC1 | . | 1 | -1 | 46 | 34 | ?
CNCCCOc1ccc(Cl)cc1C(C)(C)C | 7 | 0 | . | 55* | -13 | 26
SMILES | TAG inh | Bfl-1 A1 inh | Beta apoptosis | T cruzi repl | Calb FLC | CSC inhib
CCc1noc(C)c1C(=O)Nc1nc(-c2ccccc2)c(C(C)=O)s1 | 8 | -1 | 6 | . | . | -1
CC(C)c1ccc(CN(C(=O)c2cccs2)C2CCS(=O)(=O)C2)cc1 (stereo unspecified) | . | 1 | -4 | -3 | 0 | -11
Cc1cc(Br)c2c(c1)/C(=C/C(=O)c1cccs1)C(=O)N2 | -13 | 0 | 8 | 58* | -3 | 9
O=C(Nc1cccc(-c2csc(Nc3ccccc3)n2)c1)c1cc([N+](=O)[O-])cc(C(F)(F)F)c1 | 27 | 1 | 8 | 42 | 2 | 58
C/C(=N\NC(=O)c1nnn(-c2nonc2N)c1-c1ccccc1)c1ccccc1O | . | 1 | 90* | 61* | 30 | .
COc1ccnc(Oc2cccc(C(F)(F)F)c2)c1C(=O)N/C=N/OCc1ccccc1F | -20 | 1 | 11 | 22 | 108* | 7
CCCNC1(C(N)=O)CCN(Cc2ccccc2)CC1 | -6 | . | . | . | . | .
CC1CCN(c2cc(C#N)c(C#N)cc2[N+](=O)[O-])CC1 | . | 1 | 0 | 11 | -45 | 59
CC(=O)Nc1ccc(C(=O)CCl)cc1 | . | 1 | -21 | . | . | 43
Cc1ccnc(NC(=O)c2ccc(Cl)s2)c1 | . | -14 | -17 | 1 | -1 | -18
CCOc1ccc(N2C(=O)CC(Cc3ccc(Br)cc3)C2=O)cc1 (stereo unspecified) | . | 0 | . | -7 | ? | -3
CN1CCN(C(=O)c2cnn(-c3ccccc3)c2NC(=O)c2ccccc2)CC1 | 8 | 0 | -5 | 8 | 94* | -1
Cc1ccc(N2CCN(c3ccc(C)cc3)C2c2cccnc2)cc1 | . | 0 | -5 | 59* | -12 | 1
O=C(CN1C(=O)c2ccccc2C1=O)NCC(=O)Nc1ccccc1 | 1 | . | . | . | . | .
COc1ccc(C)cc1N/C(N)=N/c1nc(C)cc(C)n1 | . | 0 | 13 | -16 | 4 | -5
CCCCCCCCCCn1c2c(c(=N)c3c1CCC3)CCC2 | -20 | -1 | 118* | 68* | 107* | 91*
S=C(Nc1ccccc1Cl)N1CCCC(c2ccccc2)=N1 | -3 | 1 | -3 | 36 | -6 | 84*
CCOC(=O)CC1C(=O)NCCN1C(=O)c1c(Cl)cccc1Cl (stereo unspecified) | . | 0 | . | -4 | 92* | .
CNc1cc(C)c(C#N)c2nc3ccccc3n12 | . | 1 | 10 | -2 | -9 | -1
Cc1ccc(C)c(-c2nn(-c3cc(N4CCN(CCO)CC4)ccc3[N+](=O)[O-])c(=O)c3ccccc23)c1 | . | 0 | 2 | 61* | 31 | .
CC1c2ccccc2-c2ccccc2N1C (stereo unspecified) | -11 | . | . | . | . | .
Cc1cccc(N2CCN(C(c3ccncc3)c3nnnn3C(C)(C)C)CC2)c1C (stereo unspecified) | -13 | 1 | -7 | 64* | -21 | 14
COc1ccc(S(=O)(=O)NNc2nc(C)cc(C)n2)cc1[N+](=O)[O-] | 4 | 0 | -2 | -4 | 1 | -4
COc1cccc(CNC(=O)CN2CCC(c3nc4ccc(C)cc4[nH]3)CC2)c1 | 34 | 1 | . | 55* | 14 | -5
CCN(CC)CCC(c1ccc(N(C)C)cc1)c1c(OC)cc(OC)c2ccc(=O)oc12 (stereo unspecified) | 24 | 0 | 3 | 15 | -11 | 9
CCC(C)(C)NC(=O)CN(C(=O)C(=O)Nc1ccc2c(c1)OCCO2)N1CCOCC1 | . | 0 | -4 | -6 | 0 | .
CCC(=O)Nc1ccc(C(=O)OCc2ccccc2Cl)cc1 | 22 | -1 | 6 | 61* | ? | 11
